Bioassay records as filed in PubChem BioAssay.
The full list was thinned out, with hits kept by preference.
bCat KO growth: primary screen for growth suppressors in beta-catenin knockout HCT116 cells (colon tumor, human); HCT116 beta-catenin knockout viability, CellTiter-Glo, 60 h; active compounds read low; 140,000 tested, 1.5% active; viability, % at 10 µM;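 active = viability at or under a set limit, the compound median less 4 SD, cut at about 6% in these data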;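 also: 0% = Hyamine 1622 control at 20 µM and 100% = untreated cell control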
HUVEC prolif 384: inhibitors of HUVEC proliferation, primary screen, cell-based, 384-well | CellTiter-Glo luminescence, 72 h; active compounds read low | 86,000 tested, 1.1% active | viability, % at 10 µM (by protocol);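 active = viability at or below 30%; inactive = viability above 30%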;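 also: 100% = median luminescence of DMSO-only cell control wells on each plate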
PTEN del growth: growth suppression of PTEN-null HCT116, primary screen, cell-based, CellTiter-Glo. HCT116 PTEN-null viability, 60 h; active compounds read low. viability, % at 10 µM. 140,000 tested, 1.2% active. AID 827, 2007;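 active = viability at or below a set limit, 4 SD under the median of all tested compounds, cut at about 3.7% in these data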;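 also: PTEN knockout HCT116 line with beta catenin targeted HCT116 as companion control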
H69AR growth 86K: proliferation blockers of H69AR lung cancer cells, primary screen, cell-based, human, 86K library; H69AR lung tumor viability, ATP luminescence, 72 h; active compounds read low; viability, % at 10 µM; 85,000 tested, 6% active; AID 598, 2007;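 active = viability at or below 40%; inactive = viability above 40%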;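 also: multidrug resistant small cell line overexpressing MRP-1 efflux transporter; 100% = mean luminescence of untreated control wells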
Lung fibro prol: antiproliferative effect on LL 47 fibroblasts – human, LL 47 cells, CellTiter-Glo luminescence, primary screen | LL 47 human lung fibroblast viability, ATP luminescence; active compounds read low | viability, % at 10 µM | 85,000 tested, 1.1% active | AID 719, 2007;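 active = viability at or below 50% in the single dose screen; inactive = viability above 50%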;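 also: compound exposure lasted 72 h before the ATP readout; 100% = median luminescence of untreated cell-only wells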
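Material: Human LL 47 lung fibroblast cells | Input: 1,150 cells/well | Buffer or medium: IMEM plus 15% FBS | Compound dosing: 0.1% DMSO in all compound wells | Times: Overnight cell rest, 72 h compound treatment at 37 °C | Signal: CellTiter-Glo luminescence measuring cellular ATP | Measure: % viability versus median cells-only luminescence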
Starred values were filed as active, the others as inactive; · = not tested or not shown.

SMILES	bCat KO growth	HUVEC prolif 384	PTEN del growth	H69AR growth 86K	Lung fibro prol
Cc1ccc(NC2=C/C(=N\S(=O)(=O)c3cccs3)c3ccccc3C2=O)c(C)c1	1.5*	2.9*	1.3*	2.0*	2.2*
O=C(NCCF)[C@H]1C[C@@H]1[C@H](NP(=O)(c1ccccc1)c1ccccc1)c1ccccc1	106	·	99	·	·
COCCNC(=O)c1cc(-c2ccccc2OC)on1	60	90	58	36*	95
C[n+]1ccn(CC(=O)c2ccc(Cl)cc2)c1	97	·	92	·	·
COc1ccc(OC)c(C2=NOC(C(=O)N3CCCc4ccccc43)C2)c1 (stereo unspecified)	94	99	93	86	106
COc1cc(C)c(C(C)C)cc1S(=O)(=O)N1CCN(C)CC1	101	91	105	87	96
Cn1c(=O)c2c(nc(SCCCC#N)n2Cc2c(F)cccc2Cl)n(C)c1=O	85	90	84	51	95
O=C1c2ccccc2OC2(C=Cc3ccccc3O2)N1Cc1ccccc1 (stereo unspecified)	17	62	22	12*	93
O=C(COC(=O)C1CCN(S(=O)(=O)c2ccccc2C(F)(F)F)CC1)NCc1ccc(F)cc1	96	·	107	·	·
Cc1ccsc1C1C=C(c2cccc(Br)c2)Nc2ncnn21 (stereo unspecified)	59	75	55	51	100
Clc1ccc(Cn2ncc3c(NCc4ccccc4)ncnc32)cc1	34	57	31	22*	55
COC(=O)/C(=C1/Oc2cc(C)oc(=O)c2S1)C(F)(F)F	3.6*	·	3.2*	·	·
Cc1ccc(C2C(/C=C3/SC(=S)NC3=O)=C(c3cccs3)Oc3ccccc32)cc1 (stereo unspecified)	64	49	60	14*	92
Cc1cc(NC(=O)CCCS(=O)(=O)c2nc(-c3cccs3)cc(C(F)(F)F)n2)no1	7	·	3.3*	·	·
Cc1cc(Cl)ccc1NC(=S)NCC(C)C	98	·	89	·	·
CCCCN(C(=O)c1cccc2c(=O)c(C)c(-c3ccccc3)oc12)c1ccccc1	12	·	16	·	·
Nc1nc(-c2ccco2)c(-c2ccco2)s1	112	88	106	97	·
CC1=CC(C)(C)N(S(=O)(=O)c2ccc(C)cc2)c2ccccc21	18	63	16	28*	52
CCCCN(CCCC)S(=O)(=O)c1ccc(C(=O)Nc2nnc(COC)o2)cc1	13	34	15	27*	67
CC(C)Oc1ccccc1C1CC(=O)Nc2cc3c(cc21)OCCO3 (stereo unspecified)	14	55	20	27*	55
CC(C)Cn1c(N)c(C(=O)NCC2CCCO2)c2nc3ccccc3nc21 (stereo unspecified)	70	74	62	36*	80
CCCCCCc1cc2cc(C(=O)Nc3ccccc3)c(=O)oc2cc1O	1.5*	·	1.7*	·	·
CCn1c(C)cs/c1=N\C(=S)Nc1ccccc1C	83	·	79	·	·
CCOc1cc(/C=N/Nc2nc(-c3cccc(S(=O)(=O)N4CCCC4)c3)cs2)ccc1O	78	·	69	·	·
C[n+]1ccccc1COc1ccc(C(C)(C)C)cc1	79	·	89	·	·
SMILES	bCat KO growth	HUVEC prolif 384	PTEN del growth	H69AR growth 86K	Lung fibro prol
CN1CCN(Cc2nc3c(c(=O)[nH]c(=O)n3C)n2CCc2ccccc2)CC1	86	89	107	86	100
COc1cccc2c(=O)c(SC(F)(F)C(F)C(F)(F)F)c(C)[nH]c12 (stereo unspecified)	28	57	32	17*	87
Cc1ccc2cc(CN(CCN3CCCC3)C(=O)Nc3ccc(F)cc3)c(=O)[nH]c2c1C	21	66	20	38*	85
Cc1c(C(=O)NC2CCCc3ccccc32)oc2ccc(S(=O)(=O)N3CCOCC3)cc12 (stereo unspecified)	75	68	72	38*	80
CCOc1ccccc1C1CC(=O)Nc2cc3c(cc21)OCO3 (stereo unspecified)	18	·	18	·	·
Cc1ccc(SCc2cc(=O)[nH]c(Nc3nc(C)c4cccc(C)c4n3)n2)cc1	62	·	78	·	·
Cc1c(C(=O)N(C)Cc2ccccc2)oc2ccc(S(=O)(=O)N3CCCC3)cc12	68	95	72	39*	88
Cc1ccccc1-n1c(SCC(=O)c2cc(C)n(C)c2C)nnc1-c1cccnc1	99	110	109	39*	99
CC(=O)OCCNc1cc(SCc2ccco2)c2nonc2c1[N+](=O)[O-]	1.1*	·	1.0*	·	·
O=S(=O)(CCSc1nc2ccccc2s1)c1nc2ccccc2s1	3.9*	14*	3.3*	1.5*	35*
CCCn1c(N2CCN(CC(=O)NCc3cccs3)CC2)nc2ccccc21	93	102	83	38*	99
CC(C)c1ccc(NC(=O)c2snc3ccc(Cl)cc23)cc1	39	·	33	·	·
C#CCN1C(=O)C(O)(CC(=O)c2ccc(OC)c(OC)c2)c2ccccc21 (stereo unspecified)	41	102	22	41	98
CSc1nc(-c2ccccc2O)nc(-c2ccccc2O)n1	·	84	·	89	93
Cc1ccc(/C=C2\SC(=S)N(CC(=O)Nc3ncc(Cc4ccccc4Cl)s3)C2=O)cc1	74	·	66	·	·
Cc1ccc(N2C(=O)/C(=C\c3ccc(C(C)C)cc3)N=C2SC2CCOC2=O)cc1 (stereo unspecified)	87	·	84	·	·
COc1cc(NC(=O)CSc2nc3c(C)ccc(C)c3cc2C)c(C(=O)O)cc1OC	98	·	93	·	·
O=C(COC(=O)C12CC3CC(CC(C3)C1)C2)NCCc1ccccc1	99	·	97	·	·
N#CC1=C(N)Oc2cc(O)ccc2C1c1ccncc1 (stereo unspecified)	94	95	82	85	100
CCOC(=O)c1c(CN2CCN(c3ccccc3)CC2)oc2ccc(O)cc12	86	27*	70	31*	92
COc1ccccc1/C=C/C(=O)c1c2c(c(C)[nH]c1=O)CCCC2	5.4*	·	3.2*	·	·
CN(C)CCSc1nnc2[nH]c3ccccc3c2n1	82	·	93	·	·
Cc1nn(CC(=O)Nc2ccc3c(c2)oc2ccccc23)c(=O)c2ccccc12	106	39	106	3.3*	105
CC(C)Cc1nc2ccccc2n1CCc1ccccc1	80	·	77	·	·
Cc1ccc2cc(CN(CC3CCCO3)C(=O)NC3CCCCC3)c(=O)[nH]c2c1C (stereo unspecified)	85	83	81	28*	82
CCc1c(C)c(C#N)c2nc3ccccc3n2c1NCC1CCCO1 (stereo unspecified)	92	104	100	32*	100
